Converted amounts (≈) assume the structure as drawn.
Key:
[1] = tested on: protein kinase C 1 (Pkc1); assay: Cellular protein kinase C activity; format: biochemical, C. neoformans; conditions: cell lysates
In short: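 Cells were grown overnight in YPD at 30 °C, washed three times in DPBS, adjusted to 1 × 10^7 cells/mL and lysed with glass beads in kit extraction buffer. Equal total protein plus a dilution series of test compound went into each reaction with a fluorescent Pkc1-specific substrate for 30 min. Products were separated on agarose gel, quantified by densitometry and expressed as % of DMSO reactions. Staurosporine served as reference inhibitor.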

[2] = Stability in human plasma; format: in vitro ADME; conditions: after 5 h of incubation
HEK293 cells = assay: Mammalian cell cytotoxicity; format: cell-based, human; conditions: higher concentrations not tested
C. neoformans H99 cells = assay: Checkerboard assay of interaction with caspofungin; format: cell-based, Cryptococcus neoformans
C. neoformans [3] = assay: Alamar blue viability assay with and without 1 M sorbitol; format: cell-based, Cryptococcus neoformans
In short: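 C. neoformans was grown overnight in YPD at 30 °C and seeded at 1.5 × 10^4 cells/mL into a dilution series of test compound, in synthetic complete medium with or without 1 M sorbitol. Plates ran 24 h at 37 °C, then Alamar blue (1:10) was added for 2 h at 37 °C. Fluorescence (Ex 544/Em 590) was compared to DMSO wells, and IC50 was obtained by curve fitting.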

[4] = tested on: C. neoformans strain CM108; assay: MIC at 30 and 37 °C with strain CM108; format: cell-based; conditions: Cryptococcus neoformans
In short: (§1)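 MIC was determined by the CLSI-approved method, read at a 72 h end point. Congenic CM108 and mpk1Δ strains came from the Fungal Genetics Stock Center. CM108 was tested at 30 and 37 °C and mpk1Δ at 30 °C.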

[5] = Stability in mouse plasma; format: in vitro ADME; conditions: after 5 h of incubation
C. neoformans mpk1Δ = assay: MIC against the congenic mpk1Δ strain; format: cell-based, Cryptococcus neoformans; conditions: 30 °C
In short: as §1

[6] = tested on: Rlm1-lacZ reporter of CWIP activity; assay: Rlm1-lacZ cell wall integrity pathway; format: cell-based, S. cerevisiae; conditions: exposure of cells harboring the reporter plasmid
In short: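 S. cerevisiae CRY2 (W303 background) carried a plasmid with lacZ driven by two consensus Rlm1 binding sites. Cells were grown overnight in SC lacking uracil at 30 °C, diluted to 0.1 OD600 in YPD and grown to 0.4. They were dispensed at 0.05 OD600, and test compound was pinned in. Plates stood 4 h at room temperature before Gal-Screen luminescence read-out against solvent wells. Values are the mean of three replicates.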

Mpk1 phosphorylation = assay: Western blot of Mpk1 phosphorylation in C. neoformans; format: cell-based; conditions: exponential phase cells, MPK1-FLAG strain
C. neoformans [7] = conditions: cited from earlier work

CN[C@@H]1C[C@H]2O[C@@](C)([C@@H]1OC)n1c3ccccc3c3c4c(c5c6ccccc6n2c5c31)C(=O)NC4 [staurosporine, reference compound]
reduction in Pkc1 activity ([1]; data not shown): 25%

Cc1ccc(C(C)C)c(OCCn2c(S)nc3ccccc32)c1 [Compound 1, 1-(2-(2-isopropyl-5-methylphenoxy)ethyl)-1H-benzo[d]imidazole-2(3H)-thione]
remaining intact in plasma [2]: 100% | concentration up to which nontoxic (HEK293 cells): ≥ 80 µM | fractional inhibitory concentration index (FICI) (C. neoformans H99 cells; combination of 1 with caspofungin, 1 at 2-fold below its MIC): 0.625 | reduction of the concentration of caspofungin needed to inhibit C. neoformans (C. neoformans H99 cells; subinhibitory concentrations of 1): 8 fold | sorbitol suppression of anticryptococcal activity (C. neoformans [3]): sorbitol-suppressable | protein kinase C activity as percentage of DMSO-treated samples ([1]; concentrations as high as 10-fold above its MIC): 91 ± 3% | MIC ([4]; CM108, 30 °C): 16 µg/mL (≈ 49 µM) | MIC ([4]; CM108, 37 °C): 8 µg/mL (≈ 24.5 µM) | remaining intact in plasma [5]: 100% | activity against strain from which MPK1 has been deleted (C. neoformans mpk1Δ): active

O=S(=O)(O)c1cc(Nc2nc(Nc3ccccc3)nc(N(CCO)CCO)n2)ccc1/C=C/c1ccc(Nc2nc(Nc3ccccc3)nc(N(CCO)CCO)n2)cc1S(=O)(=O)O [Calcofluor white]
increase in β-galactosidase activity [6]: 5 fold | Mpk1 phosphorylation caused by the agent alone (Mpk1 phosphorylation): induced phosphorylation of Mpk1

OC(Cn1cncn1)(Cn1cncn1)c1ccc(F)cc1F [fluconazole]
AK activity compared to solvent controls (C. neoformans [7]): no increase

CCN(CC)CCOc1ccc(C(=C(Cl)c2ccccc2)c2ccccc2)cc1 [clomiphene]
AK signal / cell lysis (C. neoformans [7]; positive control of the screen): strong AK signal
